Calls of active or inactive are those of the source. The calls are words filed in the database; no cut-off is given here.
Columns and labels:
MGC-803 = assay: Antiproliferative activity against human MGC-803 cells measured after 48 hrs by MTT assay; assay type: functional, cell-based; settings: MGC-803, 48 h
Summary of the method: (§1)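 Cells seeded 5 × 10^3 per well, grown overnight at 37 °C, then exposed to compound at final 1–40 μM (1, 2.5, 5, 7.5, 10, 12.5, 15, 20, 30, 40 μM) for the stated period. MTT added, 4 h at 37 °C, formazan dissolved in DMSO, absorbance read. IC50 = concentration killing 50% of cells relative to untreated control; mean ± S.D. of four independent experiments.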

[1] = Antiproliferative activity against human HCV-29 cells measured after 48 hrs by MTT assay; assay type: functional, cell-based; settings: HCV-29, 48 h; summary of the method: as §1
T-24 [2] = assay: Antiproliferative activity against human T24 cells measured after 48 hrs by MTT assay; assay type: functional, cell-based; settings: T-24, 48 h; summary of the method: as §1
HepG2 = assay: Antiproliferative activity against human HepG2 cells measured after 48 hrs by MTT assay; assay type: functional, cell-based; settings: HepG2, 48 h; summary of the method: as §1
[3] = Selectivity index, ratio IC50 for antiproliferative activity against human HCV-29 cells over IC50 for antiproliferative activity against human T24 cells; assay type: toxicity, cell-based; settings: HCV-29 cells versus T24 cells
Summary of the method: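 MTT assay, 48 h exposure at final 1–40 μM in T24 and normal bladder epithelial HCV29 cells (5 × 10^3/well, seeded overnight, 37 °C). MTT added for 4 h and formazan dissolved in DMSO. IC50 taken relative to untreated control, four parallel samples. SI = IC50(HCV29)/IC50(T24).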

[4] = Half-life in Sprague-Dawley rat at 12 mg/kg, IG measured HPLC analysis; assay type: ADME, organism-based; settings: in vivo, po
[5] = Clearance in Sprague-Dawley rat at 12 mg/kg, IG measured HPLC analysis; assay type: ADME, organism-based; settings: in vivo, po
[6] = Absorption rate constant in Sprague-Dawley rat at 12 mg/kg, IG measured HPLC analysis; assay type: ADME, organism-based; settings: in vivo, po
T-24 [7] = assay: Down-regulation of MLKL expression in human T24 cells at 7.5 to 10 uM measured after 16 hrs by Western blot analysis; assay type: functional, cell-based; settings: dose 7.5-10 µM
Summary of the method: (§2)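 T24 cells co-incubated 16 h with or without Nec-1 (60 μM). Lysates quantified by BCA, 40 μg protein resolved by SDS-PAGE, transferred to PVDF, probed with primary and peroxidase-conjugated secondary antibodies, detected by ECL. Band gray values normalized to β-actin loading control.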

T-24 [8] = assay: Down-regulation of RIPK3 expression in human T24 cells at 7.5 to 10 uM measured after 16 hrs by Western blot analysis; assay type: functional, cell-based; settings: dose 7.5-10 µM; summary of the method: as §2
[9] = AUMC in Sprague-Dawley rat at 12 mg/kg, IG measured HPLC analysis; assay type: ADME, organism-based; settings: in vivo, po
T-24 [10] = assay: Down-regulation of RIPK1 expression in human T24 cells at 7.5 to 10 uM measured after 16 hrs by Western blot analysis; assay type: functional, cell-based; settings: dose 7.5-10 µM; summary of the method: as §2
T-24 [11] = assay: Down-regulation of p-RIPK1 expression in human T24 cells at 7.5 to 10 uM measured after 16 hrs by Western blot analysis; assay type: functional, cell-based; settings: dose 7.5-10 µM; summary of the method: as §2
T-24 [12] = assay: Down-regulation of p-MLKL expression in human T24 cells at 7.5 to 10 uM measured after 16 hrs by Western blot analysis; assay type: functional, cell-based; settings: dose 7.5-10 µM; summary of the method: as §2
[13] = Tmax in Sprague-Dawley rat at 12 mg/kg, IG measured HPLC analysis; assay type: ADME, organism-based; settings: in vivo, po
Summary of the method: (§3)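 Fasted (12 h) male-unspecified Sprague-Dawley rats (250 ± 20 g), n = 6 per group. Single intragastric dose of suspension (2 mg mL−1 in Tween 80/0.9% NaCl 1.5:5 v/v). Orbital blood drawn at 0.5–48 h and plasma assayed by reversed-phase C18 HPLC-UV. One-compartment fit, weight 1.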

T-24 [14] = assay: Down-regulation of RIPK2 expression in human T24 cells at 7.5 to 10 uM measured after 16 hrs by Western blot analysis; assay type: functional, cell-based; settings: dose 7.5-10 µM; summary of the method: as §2
[15] = MRT (0 to 48 hrs) in Sprague-Dawley rat at 12 mg/kg, IG measured HPLC analysis; assay type: ADME, organism-based; settings: in vivo, po; summary of the method: as §3
[16] = Cmax in Sprague-Dawley rat at 12 mg/kg, IG measured HPLC analysis; assay type: ADME, organism-based; design: dose 12 mg/kg, route ig; settings: in vivo, po
[17] = AUC (0 to 48 hrs) in Sprague-Dawley rat at 12 mg/kg, IG measured HPLC analysis; assay type: ADME, organism-based; design: time < 48 hr, dose 12 mg/kg, route ig; settings: in vivo, po
T-24 [18] = assay: Down-regulation of p-RIPK3 expression in human T24 cells at 7.5 to 10 uM measured after 16 hrs by Western blot analysis; assay type: functional, cell-based; settings: dose 7.5-10 µM; summary of the method: as §2

SMILES | IC50 (MGC-803) [µM] | IC50 [1] [µM] | IC50 (T-24 [2]) [µM] | IC50 (HepG2) [µM] | SI [3] | further results
O=C(Nc1cccc(CNc2nccnc2Cl)c1)NC1CCCC1 | 23.4 | > 40 | > 40 | 18.4 | – | –
CS(=O)(=O)c1ccc(NC(=O)Nc2cccc(CNc3nccnc3Cl)c2)cc1 | 12.3 | > 40 | 29.3 | 15.1 | – | –
CC(C)(C)c1ccc(NC(=O)Nc2cccc(CNc3nccnc3Cl)c2)cc1 | 4.82 | 15.3 | 6.01 | 7.55 | 2.54 | –
Cc1ccc(NC(=O)Nc2cccc(CNc3nccnc3Cl)c2)cc1 | 11.9 | 20.1 | 9.82 | 11.5 | 2.05 | –
COc1ccccc1NC(=O)Nc1cccc(CNc2nccnc2Cl)c1 | 12.2 | 18.2 | 10.4 | 13.7 | 1.74 | –
COc1ccc(NC(=O)Nc2cccc(CNc3nccnc3Cl)c2)cc1 | 9.24 | 20.9 | 9.82 | 12 | 2.13 | –
Cc1ccc(NC(=O)Nc2cccc(CNc3nccnc3Cl)c2)cc1C | 9.87 | 12.8 | 8.93 | 10.7 | 1.43 | –
Cc1ccc(NC(=O)Nc2cccc(CNc3nccnc3Cl)c2)cc1Cl | 17.5 | 21.5 | 7.39 | 11.3 | 2.91 | –
Nc1ccn([C@@H]2O[C@H](CO)[C@@H](O)C2(F)F)c(=O)n1 [GEMCITABINE] | – | 21.5 | – | – | 2.12 | –
CN(C)c1ccc(NC(=O)Nc2cccc(CNc3nccnc3Cl)c2)cc1 | 11.5 | > 40 | 20.2 | > 40 | – | –
O=C(Nc1ccccc1)Nc1cccc(CNc2nccnc2Cl)c1 | 16.3 | 36.2 | 19.8 | 15.6 | 1.83 | –
O=C(Nc1cccc(CNc2nccnc2Cl)c1)Nc1ccc(F)c(Cl)c1 | 5.02 | 24.7 | 4.99 | 6.75 | 4.94 | –
O=C(Nc1cccc(Cl)c1)Nc1cccc(CNc2nccnc2Cl)c1 | 5.33 | 21.4 | 6.81 | 9.14 | 3.14 | –
CCc1ccccc1NC(=O)Nc1cccc(CNc2nccnc2Cl)c1 | 9.37 | 16.4 | 8.72 | 7.86 | 1.88 | –
Cc1cccc(NC(=O)Nc2cccc(CNc3nccnc3Cl)c2)c1 | 14.6 | 28.3 | 9.57 | 11.2 | 2.96 | –
O=C(Nc1cccc(CNc2nccnc2Cl)c1)Nc1ccc(Cl)cc1Cl | 6.43 | 25.4 | 5.74 | 7.23 | 4.42 | –
O=C(Nc1ccc(Cl)cc1)Nc1cccc(CNc2nccnc2Cl)c1 | 4.98 | 19.4 | 5.47 | 8.35 | 3.54 | –
CNC(=O)c1cc(Oc2ccc(NC(=O)Nc3ccc(Cl)c(C(F)(F)F)c3)c(F)c2)ccn1 [REGORAFENIB] | 9.46 | 12.9 | 5.98 | 10.4 | 2.16 | half-life [4]: 304 min; CL/F [5]: 0.986 mL/min; Ka [6]: 0.138 h⁻¹; Activity (T-24 [7]): Active; Activity (T-24 [8]): Active; AUMC [9]: 737185 hr2.ng/ml; Activity (T-24 [10]): Active; Activity (T-24 [11]): Active; Activity (T-24 [12]): Active; Tmax [13]: 8.07 h; Activity (T-24 [14]): Active; MRT last [15]: 7.29 h; Cmax [16]: 3100 ng/mL; AUC(0-t) at 48 h [17]: 50700 ng·h/mL; Activity (T-24 [18]): Active
CCc1cccc(CC)c1NC(=O)Nc1cccc(CNc2nccnc2Cl)c1 | 6.13 | 18.7 | 6.39 | 10.8 | – | –
O=C(Nc1cccc(CNc2nccnc2Cl)c1)Nc1ccc(Cl)c(Cl)c1 | 4.97 | 27.2 | 5.21 | 6.17 | 5.22 | –
O=C(Nc1cccc(CNc2nccnc2Cl)c1)Nc1ccccc1Cl | 7.13 | 28.1 | 6.68 | 8.56 | 4.21 | –
Cc1ccccc1NC(=O)Nc1cccc(CNc2nccnc2Cl)c1 | 14 | 33.6 | 13.6 | 15.3 | 2.47 | –
O=C(Nc1cccc(CNc2nccnc2Cl)c1)Nc1cccc(C(F)(F)F)c1 | 7.29 | 28.7 | 5.08 | 6.21 | 5.64 | –
O=C(Nc1cccc(CNc2nccnc2Cl)c1)Nc1ccc(Cl)cc1Br | 7.48 | 24 | 6.65 | 6.72 | 3.61 | –
O=C(Nc1cccc(CNc2nccnc2Cl)c1)NC1CCCCC1 | > 40 | > 40 | > 40 | > 40 | – | –
Cc1ccc(NC(=O)Nc2cccc(CNc3nccnc3Cl)c2)c(C)c1 | 10.1 | 23.8 | 9.23 | 9.29 | 2.58 | –
CCOc1ccc(NC(=O)Nc2cccc(CNc3nccnc3Cl)c2)cc1 | 7.24 | 30.5 | 9.08 | 7.05 | 3.36 | –
O=C(Nc1cccc(CNc2nccnc2Cl)c1)Nc1ccccc1F | 6.44 | 25.1 | 7.45 | 10.5 | 3.37 | –
O=C(Nc1cccc(CNc2nccnc2Cl)c1)Nc1cccc2ccccc12 | 32.7 | > 40 | > 40 | > 40 | – | –

— ChEMBL document CHEMBL5104108, “Concise synthesis and biological activity evaluation of novel pyrazinyl-aryl urea derivatives against several cancer cell lines, which can especially induce T24 apoptotic and necroptotic cell death” (RSC Med Chem, 2022)
